Source: paper PMC8114561 (Small (Weinheim an der Bergstrasse, Germany), 2019)
Where “and” joins values, the source holds several entries; their conditions need not be identical. Equal entries are not always repeated.

How the values were obtained:
C26 tumors = experiment: Tumor regression, syngeneic C26 colon carcinoma; assay type: in vivo, BALB/c mice; details: single i.v. dose
MIA PaCa-2 tumors = experiment: Tumor regression, MIA PaCa-2 pancreatic xenograft; assay type: in vivo, nude BALB/c mice; details: 20 mg Dox equiv. kg^−1 BW
[1] = cited from earlier work
[2] = tested on: advanced soft tissue sarcomas; details: cited from earlier work
STS = details: ref NCT01514188; cited from earlier work
[3] = Intravenous pharmacokinetics in healthy BALB/c mice
[4] = tested on: C26 murine colon carcinoma cells; experiment: In vitro cytotoxicity; assay type: cell-based
MIA PaCa-2 cells = experiment: In vitro cytotoxicity; assay type: cell-based, human; details: 72 h incubation, MTS, Dox equiv. concentration, n = 3 (Figure 2F)
Method in brief: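 MIA PaCa-2 cells grown in DMEM with 10% FBS and 2.5% horse serum, seeded at 5000 cells/well and left overnight. Exposed for 72 h, in triplicate, to 3-fold serial dilutions in medium, with cell-free wells for background correction. MTS added for 3 h at 37 °C, then A490 read. Viability relative to buffer-treated cells; IC50 as Dox equiv. by logistic nonlinear regression.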

[5] = mouse, iv

## COc1cccc2c1C(=O)c1c(O)c3c(c(O)c1C2=O)C[C@@](O)(/C(CO)=N/NC(=O)CCCCCN1C(=O)C=CC1=O)C[C@@H]3O[C@H]1C[C@H](N)[C@H](O)[C@H](C)O1 [AlDox, Aldoxorubicin]
C26 tumors; 20 mg Dox equiv. kg^−1 BW
  Mice that did not survive over the 100-day course of study: 89%
C26 tumors; without recurrence of the primary tumor in any mice, 100 days
  Tumor response at 20 mg Dox equiv. kg^−1 BW: complete eradication of C26 tumors
MIA PaCa-2 tumors
  Tumor recurrence in tumor-eradicated mice by day 50: tumors recurred in all of the tumor-eradicated mice
MIA PaCa-2 tumors; single i.v. dose
  Mice with complete tumor disappearance by day 15: 50%
[1]; aqueous solutions
  Concentration at which an acidic pH is required for solubility: ≥ 0.5 mg Dox equiv. mL^−1
[1]; requires an acidic pH for solubility in aqueous solutions
  Solubility at physiological pH: poor solubility
[2]
  Cardiotoxicity: minimal cardiotoxicity
  Progression-free survival compared to the standard of care regimen: superior progression-free survival
STS
  Cardiotoxicity in the AlDox arm: no evidence of cardiotoxicity
  Overall survival, AlDox versus free Dox arms: not considerably different
  PFS in the AlDox arm: superior PFS
[3]; i.v. 5 mg Dox equiv. per kg BW, 15 min
  Plasma concentration 15 min after i.v. injection, fold lower than ABD–Dox: approximately 2 fold
[3]; i.v. 5 mg Dox equiv. per kg BW, plasma, two-compartment model, mean ± SD
  Area under curve: 801.2 ± 23.7 × 10^−6 M h

## COc1cccc2c1C(=O)c1c(O)c3c(c(O)c1C2=O)C[C@@](O)(C(=O)CO)C[C@@H]3O[C@H]1C[C@H](N)[C@H](O)[C@H](C)O1 [free Dox, doxorubicin]
[4]; 72 h, in the absence of MSA and ABD, n = 3 (Figure 2H)
  IC50: 230 nM
[4]; 72 h, in the presence of ABD (0.5 × 10^−3 M in medium), n = 3 (Figure 2H)
  IC50: 160 nM
[4]; 72 h, in the presence of MSA (equimolar), n = 3 (Figure 2H)
  IC50: 220 nM
[4]; 72 h incubation, MTS, Dox equiv. concentration, n = 3 (Figure 2F)
  IC50: 510 nM and 500 nM
[4]; C26 cells, 72 h
  Change of cytotoxicity in the presence of either MSA or ABD: No difference was observed
MIA PaCa-2 cells
  IC50: 40 nM
[5]
  In vivo elimination half-life: on the order of minutes
[3]; i.v. 5 mg per kg BW, 15 min
  Concentration in blood 15 min after i.v. injection, of the initial concentration: less than 2%
